Data reported in ChEMBL document CHEMBL4316610, “Synthesis and Biological Studies of (+)-Liquiditerpenoic Acid A (Abietopinoic Acid) and Representative Analogues: SAR Studies” (J Nat Prod, 2019).
The source made the active and inactive calls. The calls are words filed in the database; no cut-off is given here.

Assays:
[1] = biological target: T1, GABA-A receptor; alpha-1/beta-2/gamma-2 (Homo sapiens) (UniProt P14867+P47870+P18507); assay: (§1) Modulation of recombinant wild type GABAA receptor alpha1beta2gamma2S (unknown origin) expressed in Xenopus laevis oocytes assessed as increase in GABA-evoked chloride current at -70 mV holding potential by two-microelectrode voltage clamp assay; type: cell-based
Summary of the method: (§2)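 Two-microelectrode voltage clamp of Xenopus laevis oocytes expressing α1β2γ2S GABA_A receptors, held at -70 mV. GABA EC5 (4-5 μM), determined individually for each oocyte, applied for 20 s alone or co-applied with compound at 10 and 100 μM; potentiation of GABA-evoked current measured. Dehydroabietic acid as positive control; mean ± SEM from at least three oocytes and two oocyte batches.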

[2] = biological target: T2, GABA-A receptor; alpha-1/beta-2/gamma-2 (Homo sapiens, UniProt P14867+P18507+P47870); assay: as §1; type: cell-based; summary of the method: as §2
T2 sequence (P14867 whole entry): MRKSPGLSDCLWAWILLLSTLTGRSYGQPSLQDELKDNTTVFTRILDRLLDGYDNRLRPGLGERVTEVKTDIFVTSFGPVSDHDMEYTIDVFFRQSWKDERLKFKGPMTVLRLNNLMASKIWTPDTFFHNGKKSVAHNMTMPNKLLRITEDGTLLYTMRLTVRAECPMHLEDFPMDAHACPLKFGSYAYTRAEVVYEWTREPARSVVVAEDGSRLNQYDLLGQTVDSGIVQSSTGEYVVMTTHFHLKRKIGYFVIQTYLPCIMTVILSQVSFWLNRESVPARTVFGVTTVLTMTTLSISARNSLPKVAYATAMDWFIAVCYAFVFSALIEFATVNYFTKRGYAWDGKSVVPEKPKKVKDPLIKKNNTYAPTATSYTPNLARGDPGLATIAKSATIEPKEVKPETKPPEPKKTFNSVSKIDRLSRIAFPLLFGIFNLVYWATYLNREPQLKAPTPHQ
T2 sequence (P47870 whole entry): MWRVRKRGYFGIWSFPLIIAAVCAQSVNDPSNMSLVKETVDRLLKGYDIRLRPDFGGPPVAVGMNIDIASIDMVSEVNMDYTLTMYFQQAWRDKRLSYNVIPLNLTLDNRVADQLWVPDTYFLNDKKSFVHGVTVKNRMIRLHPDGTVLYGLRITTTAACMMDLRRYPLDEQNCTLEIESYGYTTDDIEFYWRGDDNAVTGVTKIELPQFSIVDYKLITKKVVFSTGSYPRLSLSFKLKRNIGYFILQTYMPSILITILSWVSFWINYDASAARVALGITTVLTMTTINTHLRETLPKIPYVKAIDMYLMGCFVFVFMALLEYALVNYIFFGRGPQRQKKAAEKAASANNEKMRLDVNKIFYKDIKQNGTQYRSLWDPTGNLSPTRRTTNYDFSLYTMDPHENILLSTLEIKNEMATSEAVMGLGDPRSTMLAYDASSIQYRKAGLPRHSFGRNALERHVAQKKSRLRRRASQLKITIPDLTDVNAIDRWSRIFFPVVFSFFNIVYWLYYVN
T2 sequence (P18507 whole entry): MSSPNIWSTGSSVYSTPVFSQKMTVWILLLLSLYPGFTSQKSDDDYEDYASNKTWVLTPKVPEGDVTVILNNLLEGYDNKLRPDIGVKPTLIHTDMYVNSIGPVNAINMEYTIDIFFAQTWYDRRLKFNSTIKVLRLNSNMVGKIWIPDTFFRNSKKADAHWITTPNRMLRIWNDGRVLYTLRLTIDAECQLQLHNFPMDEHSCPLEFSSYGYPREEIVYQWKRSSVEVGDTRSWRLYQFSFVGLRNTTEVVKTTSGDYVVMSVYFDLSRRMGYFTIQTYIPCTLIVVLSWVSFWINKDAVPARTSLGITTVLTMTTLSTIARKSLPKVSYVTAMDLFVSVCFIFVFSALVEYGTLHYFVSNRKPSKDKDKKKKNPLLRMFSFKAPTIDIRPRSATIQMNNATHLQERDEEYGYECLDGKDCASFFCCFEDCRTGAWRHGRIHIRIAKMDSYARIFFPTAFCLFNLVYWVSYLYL

[3] = biological target: T1, GABA-A receptor; alpha-1/beta-2/gamma-2 (Homo sapiens); assay: Modulation of recombinant wild type GABAA receptor alpha1beta2gamma2S (unknown origin) expressed in Xenopus laevis oocytes assessed as increase in GABA-evoked chloride current at 10 uM at -70 mV holding potential by two-microelectrode voltage clamp assay relative to control; type: cell-based
Summary of the method: (§3)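 Two-microelectrode voltage clamp at -70 mV on Xenopus laevis oocytes expressing α1β2γ2S GABA-A receptors. GABA EC5 (4-5 μM), set individually for each oocyte, applied for 20 s alone, then co-applied with compound at 10 or 100 μM. Potentiation of GABA-evoked current is reported. Dehydroabietic acid served as positive control. Mean ± SEM from at least three oocytes and two oocyte batches.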

[4] = biological target: T1, GABA-A receptor; alpha-1/beta-2/gamma-2 (Homo sapiens); assay: Modulation of recombinant wild type GABAA receptor alpha1beta2gamma2S (unknown origin) expressed in Xenopus laevis oocytes assessed as increase in GABA-evoked chloride current at 100 uM at -70 mV holding potential by two-microelectrode voltage clamp assay relative to control; type: cell-based; summary of the method: as §3
A549 = assay: Antiproliferative activity against human A549 cells after 48 hrs by SRB assay; type: functional; conditions: A549, 48 h
HBL-100 = assay: Antiproliferative activity against human HBL100 cells after 48 hrs by SRB assay; type: functional; conditions: HBL-100, 48 h
HeLa = assay: Antiproliferative activity against human HeLa cells after 48 hrs by SRB assay; type: functional
SW1573 = assay: Antiproliferative activity against human SW1573 cells after 48 hrs by SRB assay; type: functional; conditions: SW1573, 48 h
T47D = assay: Antiproliferative activity against human T47D cells after 48 hrs by SRB assay; type: functional
WiDr = assay: Antiproliferative activity against human WiDr cells after 48 hrs by SRB assay; type: functional
[5] = Cytotoxicity against mouse J774 cells assessed as reduction in cell viability after 48 hrs by resazurin dye-based fluorometric analysis
Summary of the method: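 The CC50 is taken as the concentration giving a 50% reduction in cell viability of treated cultures compared with untreated cells.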

Leishmania amazonensis [6] = assay: Antileishmanial activity against Leishmania amazonensis MHOM/Br/79/Mari promastigotes after 48 hrs by resazurin dye-based fluorometric analysis; type: functional, organism-based; conditions: Leishmania amazonensis, MHOM/Br/79/Mari, 48 h; read-out: IC50
Summary of the method: (§4)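 The IC50 is taken as the compound concentration giving a 50% reduction in parasites, reported with SD.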

Leishmania guyanensis [7] = assay: Antileishmanial activity against Leishmania guyanensis 141/93 promastigotes after 48 hrs by resazurin dye-based fluorometric analysis; type: functional, organism-based; conditions: Leishmania guyanensis, 141/93, 48 h; read-out: IC50; summary of the method: as §4
Leishmania donovani = assay: Antileishmanial activity against Leishmania donovani MHOM/IN/80/DD8 promastigotes after 48 hrs by resazurin dye-based fluorometric analysis; type: functional, organism-based; conditions: Leishmania donovani, MHOM/IN/80/DD8, 48 h; summary of the method: as §4
Leishmania infantum [8] = assay: Antileishmanial activity against Leishmania infantum MCAN/ES/96/BCN150 promastigotes after 48 hrs by resazurin dye-based fluorometric analysis; type: functional, organism-based; conditions: Leishmania infantum, MCAN/ES/96/BCN150, 48 h; read-out: IC50; summary of the method: as §4
[9] = Selectivity index, ratio of CC50 for mouse J774 cells to IC50 for Leishmania amazonensis MHOM/Br/79/Mari promastigotes; type: toxicity; conditions: read-out: Ratio CC50/IC50
[10] = Selectivity index, ratio of CC50 for mouse J774 cells to IC50 for Leishmania guyanensis 141/93 promastigotes; type: toxicity; conditions: read-out: Ratio CC50/IC50
[11] = Selectivity index, ratio of CC50 for mouse J774 cells to IC50 for Leishmania donovani MHOM/IN/80/DD8 promastigotes; type: toxicity; conditions: read-out: Ratio CC50/IC50
[12] = Selectivity index, ratio of CC50 for mouse J774 cells to IC50 for Leishmania infantum MCAN/ES/96/BCN150 promastigotes; type: toxicity; conditions: read-out: Ratio CC50/IC50
Leishmania amazonensis [13] = assay: Antileishmanial activity against Leishmania amazonensis MHOM/Br/79/Mari amastigotes infected in mouse J774 cells after 48 hrs by resazurin dye-based fluorometric analysis; type: functional, organism-based; conditions: J774, 48 h
Leishmania infantum [14] = assay: Antileishmanial activity against Leishmania infantum MCAN/ES/96/BCN150 amastigotes infected in mouse J774 cells after 48 hrs by resazurin dye-based fluorometric analysis; type: functional, organism-based; conditions: MCAN/ES/96/BCN150, J774, 48 h
[15] = Selectivity index, ratio of CC50 for mouse J774 cells to IC50 for Leishmania amazonensis MHOM/Br/79/Mari amastigotes infected in mouse J774 cells; type: toxicity, cell-based; conditions: read-out: Ratio CC50/IC50
Summary of the method: (§5)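 CC50: concentration giving 50% reduction of viability in treated cells relative to untreated; IC50: concentration giving 50% reduction in parasites; SI = CC50/IC50.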

[16] = Selectivity index, ratio of CC50 for mouse J774 cells to IC50 for Leishmania infantum MCAN/ES/96/BCN150 amastigotes infected in mouse J774 cells; type: toxicity, cell-based; conditions: read-out: Ratio CC50/IC50; summary of the method: as §5
NALM-6 [17] = assay: Antiproliferative activity against human NALM6 cells after 72 hrs by CellTiter-Glo luminescent cell viability assay; type: functional, cell-based; conditions: NALM-6, 72 h
[18] = Antiproliferative activity against mouse leukemia cells overexpressing BCR/ABL after 72 hrs by CellTiter-Glo luminescent cell viability assay; type: functional, cell-based
KOPN-8 [19] = assay: Antiproliferative activity against human KOPN8 cells after 72 hrs by CellTiter-Glo luminescent cell viability assay; type: functional, cell-based; conditions: KOPN-8, 72 h
SUP-B15 = assay: Antiproliferative activity against human SUP-B15 cells after 72 hrs by CellTiter-Glo luminescent cell viability assay; type: functional, cell-based; conditions: SUP-B15, 72 h
UoC-B1 = assay: Antiproliferative activity against human UOCB1 cells after 72 hrs by CellTiter-Glo luminescent cell viability assay; type: functional, cell-based; conditions: UoC-B1, 72 h
BJ = assay: Antiproliferative activity against human BJ cells after 72 hrs by CellTiter-Glo luminescent cell viability assay; type: ADME, cell-based
NALM-6 [20] = assay: Induction of apoptosis in human NALM6 cells after 24 hrs by Annexin V-FITC/propidium iodide staining-based flow cytometric analysis; type: functional, cell-based
Summary of the method: (§6)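 Phosphatidylserine exposure read by Annexin V-FITC/propidium iodide flow cytometry; DNA content by PI staining for cell-cycle distribution.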

KOPN-8 [21] = assay: Induction of apoptosis in human KOPN8 cells assessed as late apoptotic cells at 20 uM after 32 hrs by Annexin V-FITC/propidium iodide staining-based flow cytometric analysis relative to control; type: functional
NALM-6 [22] = assay: Cell cycle arrest in human NALM6 cells assessed as accumulation at G0/G1 phase at 10 uM after 24 hrs by propidium iodide staining-based flow cytometric analysis; type: functional; summary of the method: as §6
NALM-6 [23] = assay: Cell cycle arrest in human NALM6 cells assessed as accumulation at G2/M phase at 10 uM after 24 hrs by propidium iodide staining-based flow cytometric analysis; type: functional; summary of the method: as §6
Leishmania guyanensis [24] = assay: Potency index, ratio of miltefosine IC50 to compound IC50 for Leishmania guyanensis 141/93 promastigotes after 48 hrs by resazurin dye-based fluorometric analysis; type: functional
[25] = read-out: log(1/IC50) (converted)

| SMILES | Activity [3] [%] | Activity [4] [%] | CC50 at 48 h [5] [µM] | IC50 (Leishmania amazonensis [6]) [µM] | IC50 (Leishmania guyanensis [7]) [µM] | IC50 (Leishmania donovani; read-out: IC50) [µM] | IC50 (Leishmania donovani; [25]) [µM] | IC50 (Leishmania infantum [8]) [µM] | selectivity ratio [9] | selectivity ratio [10] | selectivity ratio [11] | selectivity ratio [12] | further results |
| --- | --- | --- | --- | --- | --- | --- | --- | --- | --- | --- | --- | --- | --- |
| CC(C)C1=CC2=CC[C@H]3[C@](C)(C(=O)O)CCC[C@]3(C)C2CC1 (some centres undefined) | 187 | 841 | – | – | – | – | – | – | – | – | – | – | Emax [1]: 398%; EC50 [2]: 8.7 µM |
| COC(=O)[C@]1(C)CCC[C@]2(C)c3cc(C(C)=O)c(C(C)C)cc3CC[C@@H]12 | 2.7 | -2.9 | 130 | 11.6 | 14.2 | 14.8 | 14.8 | 2.5 | 11.2 | 9.1 | 8.8 | 51.8 | GI50 (A549): 18 µM; GI50 (HBL-100): 15 µM; GI50 (HeLa): 11 µM; GI50 (SW1573): 11 µM; GI50 (T47D): 10 µM; GI50 (WiDr): 17 µM; IC50 (Leishmania amazonensis [13]): 31.4 µM; IC50 (Leishmania infantum [14]): 37.2 µM; selectivity ratio [15]: 4.1; selectivity ratio [16]: 3.5 |
| COC(=O)[C@]1(C)CCC[C@]2(C)c3cc(OC(C)=O)c(C(C)C)cc3C(=O)C[C@@H]12 | -1 | 46.7 | 17.8 | 0.65 | 1.3 | 4.4 | 4.38 | 0.7 | 27.4 | 13.6 | 4.1 | 25.4 | EC50 (NALM-6 [17]): 10.7 µM; EC50 [18]: 12.2 µM; EC50 (KOPN-8 [19]): 18.5 µM; EC50 (SUP-B15): 21.7 µM; EC50 (UoC-B1): > 40 µM; EC50 (BJ): Non-Toxic; Activity (NALM-6 [20]): Dose-dependent effect; Activity (KOPN-8 [21]): >85%; Activity (NALM-6 [22]): Active; Activity (NALM-6 [23]): Active; Ratio IC50 (Leishmania guyanensis [24]): 13 |
